# Test results taken from ChEMBL document CHEMBL1132932, “Design of a Gag pentapeptide analogue that binds human cyclophilin A more efficiently than the entire capsid protein: new insights for the development of novel anti-HIV-1 drugs” (J Med Chem, 2000).
# Starred links: 1 amine or outer side, 2 acyl side, 3 side chain; linkers in the order of their positions; H or OH if unused. Non-standard residues stand in square brackets, D forms with d. Residues, ends and D or L forms follow the SMILES beside them. *: point of attachment. Desaminohistidyl = O=C(CCc1c[nH]cn1)*; NHCH2CHPh2 = c1ccc(C(CN*)c2ccccc2)cc1; NHCHPh2 = c1ccc(C(N*)c2ccccc2)cc1; pNA = O=[N+]([O-])c1ccc(N*)cc1; NHPhenethyl = c1ccc(CCN*)cc1; Suc = O=C(CCC(=O)[*:2])[*:1]; Isovaleryl = CC(C)CC(=O)*; Ac5c = NC1(C(=O)O)CCCC1; Api = NC1(C(=O)O)CCNCC1; Aib = CC(C)(N)C(=O)O; NHBn = c1ccc(CN*)cc1
# Target: T1, Peptidyl-prolyl cis-trans isomerase A (Homo sapiens, UniProt P62937)
# Test: % inhibition of competitive binding, at 500 uM, against human Peptidyl-prolyl isomerase
# In short: (§1)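 Recombinant human hCyp-18 (expressed in E. coli M15, ion-exchange purified), 16 nM in 35 mM Hepes pH 7.8, preincubated 2 min with peptides added from DMSO stocks (100 µM to 100 mM). Substrate Suc-Ala-Ala-Pro-Phe-DFA in TFE/0.47 M LiCl added to a final 200 µM. Uncoupled cis/trans isomerization followed by absorbance at 246 nm, 10 °C, over 6 min. Pseudo-first-order k_obs taken from 0.05–0.5 min data, activity expressed relative to uncatalyzed rate, n = 2.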
# Target sequence in this assay (P62937 whole entry, looked up): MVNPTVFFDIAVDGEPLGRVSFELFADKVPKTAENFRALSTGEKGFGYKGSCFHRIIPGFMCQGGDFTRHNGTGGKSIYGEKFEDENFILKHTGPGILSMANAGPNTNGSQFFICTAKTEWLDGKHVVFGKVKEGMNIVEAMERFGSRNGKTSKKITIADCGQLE
row,inhibition [%],Compound
1,43,CC(=O)N[C@H](C(=O)N[C@@H](Cc1c[nH]cn1)C(=O)N[C@@H](C)C(=O)NCC(=O)N1CCC[C@H]1C(=O)N[C@H](C(=O)N[C@H](C)C(N)=O)c1ccccc1)C(C)C
2,28,CC(=O)N[C@H](C(=O)N[C@@H](Cc1c[nH]cn1)C(=O)N[C@@H](C)C(=O)NCC(=O)N1CCC[C@H]1C(=O)NCC(=O)N[C@H](C)C(N)=O)C(C)C
3,37,CC(=O)N[C@H](C(=O)N[C@@H](Cc1c[nH]cn1)C(=O)N[C@@H](C)C(=O)NCC(=O)N1CCC[C@H]1C(=O)N[C@@H](C(=O)N[C@H](C)C(N)=O)c1ccccc1)C(C)C
4,15,CC(=O)N[C@H](C(=O)N[C@@H](Cc1c[nH]cn1)C(=O)N[C@@H](C)C(=O)NCC(=O)N1CCC[C@H]1C(=O)N[C@@H](CCC(N)=O)C(=O)N[C@H](C)C(N)=O)C(C)C
5,31,CC(=O)N[C@H](C(=O)N[C@@H](Cc1c[nH]cn1)C(=O)N[C@@H](C)C(=O)NCC(=O)N1CCC[C@H]1C(=O)N[C@H](C(=O)N[C@H](C)C(N)=O)C(C)C)C(C)C
6,45,CC[C@@H](C)[C@@H](NC(=O)[C@@H]1CCCN1C(=O)CNC(=O)C(C)(C)NC(=O)[C@H](Cc1c[nH]cn1)NC(=O)[C@@H](NC(C)=O)C(C)C)C(=O)N[C@H](C)C(N)=O
7,19,CC[C@@H](C)[C@@H](NC(=O)[C@@H]1CCCN1C(=O)CNC(=O)[C@H](C)NC(=O)[C@H](Cc1c[nH]cn1)NC(=O)[C@@H](NC(C)=O)C(C)C)C(=O)N[C@H](C)C(N)=O
8,20,CC[C@H](C)[C@H](NC(=O)[C@@H]1CCCN1C(=O)CNC(=O)[C@H](C)NC(=O)CCc1c[nH]cn1)C(=O)N[C@H](C)C(N)=O
9,15,CC[C@H](C)[C@H](NC(=O)[C@@H]1CCCN1C(=O)CNC(=O)[C@H](C)NC(=O)[C@@H](N)Cc1c[nH]cn1)C(=O)N[C@H](C)C(=O)O
10,76,CC[C@H](C)[C@H](NC(=O)[C@@H]1CCCN1C(=O)CNC(=O)[C@H](C)NC(=O)[C@H](Cc1c[nH]cn1)NC(=O)CC(C)C)C(=O)N[C@H](C)C(N)=O
11,11,CC[C@H](C)[C@H](NC(=O)[C@@H]1CCCN1C(=O)CNC(=O)[C@H](C)NC(=O)[C@H](Cc1c[nH]cn1)NC(=O)[C@@H](N)C(C)C)C(=O)N[C@H](C)C(N)=O
12,55,CC[C@H](C)[C@H](NC(=O)[C@@H]1CCCN1C(=O)CNC(=O)[C@H](C)NC(=O)[C@H](Cc1c[nH]cn1)NC(C)=O)C(=O)NCc1ccccc1 (Ac-HAGPI-NHBn)
13,88,CC[C@H](C)[C@H](NC(=O)[C@@H]1CCCN1C(=O)CNC(=O)[C@H](C)NC(=O)[C@H](Cc1c[nH]cn1)NC(=O)[C@@H](NC(C)=O)C(C)C)C(=O)NCc1ccccc1 (Ac-VHAGPI-NHBn)
14,38,CC[C@H](C)[C@H](NC(=O)[C@@H]1CCCN1C(=O)CNC(=O)[C@H](C)NC(=O)[C@H](Cc1c[nH]cn1)NC(=O)[C@@H](NC(C)=O)C(C)C)C(=O)NC(c1ccccc1)c1ccccc1 (Ac-VHAGPI-NHCHPh2)
15,59,CC[C@H](C)[C@H](NC(=O)[C@@H]1CCCN1C(=O)CNC(=O)[C@H](C)NC(=O)[C@H](Cc1c[nH]cn1)NC(=O)[C@@H](N)C(C)C)C(=O)NCc1ccccc1 (H-VHAGPI-NHBn)
16,99,CC[C@H](C)[C@H](NC(=O)[C@@H]1CCCN1C(=O)CNC(=O)[C@H](C)NC(=O)[C@H](Cc1c[nH]cn1)NC(=O)CC(C)C)C(=O)NCc1ccccc1 (Isovaleryl-HAGPI-NHBn)
17,57,CC(C)CC(=O)N[C@@H](Cc1c[nH]cn1)C(=O)N[C@@H](C)C(=O)NCC(=O)N1CCC[C@H]1C(=O)NC1(C(=O)NCc2ccccc2)CCCC1 (Isovaleryl-HAGP[Ac5c]-NHBn)
18,50,CC(C)CC(=O)N[C@@H](Cc1c[nH]cn1)C(=O)NC(C)(C)C(=O)NCC(=O)N1CCC[C@H]1C(=O)NC1(C(=O)NCc2ccccc2)CCCC1 (Isovaleryl-H[Aib]GP[Ac5c]-NHBn)
19,13,CC[C@H](C)[C@H](NC(=O)[C@@H]1CCCN1C(=O)CNC(=O)[C@H](C)NC(=O)[C@H](Cc1c[nH]cn1)NC(=O)[C@@H](NC(=O)CCC(=O)O)C(C)C)C(=O)N[C@@H](C)C(N)=O (Suc-VHAGPIA-NH2)

# Target: T1, Peptidyl-prolyl cis-trans isomerase A
# Test: % inhibition of competitive binding, at 500 uM, against human Peptidyl-prolyl isomerase activity using uncoupled assay
# Target sequence in this assay (P62937 whole entry, looked up): as above
row,inhibition [%],Compound
1,52,CC(=O)N[C@H](C(=O)N[C@@H](Cc1c[nH]cn1)C(=O)N[C@@H](C)C(=O)NCC(=O)N1CCC[C@H]1C(=O)NC1(C(=O)N[C@@H](C)C(N)=O)CCCC1)C(C)C (Ac-VHAGP[Ac5c]A-NH2)

# Target: T1, Peptidyl-prolyl cis-trans isomerase A
# Test: % inhibition of competitive binding, at 500 uM, against hCyp-18 PPIase activity using uncoupled assay
# Target sequence in this assay (P62937 whole entry, looked up): as above
row,inhibition [%],Compound
1,54,CC[C@H](C)[C@H](NC(=O)[C@@H]1CCCN1C(=O)CNC(=O)[C@H](C)NC(=O)[C@H](Cc1c[nH]cn1)NC(=O)[C@@H](NC(C)=O)C(C)C)C(=O)NCC(c1ccccc1)c1ccccc1 (Ac-VHAGPI-NHCH2CHPh2)
2,55,CC[C@H](C)[C@H](NC(=O)[C@@H]1CCCN1C(=O)CNC(=O)[C@H](C)NC(=O)[C@H](Cc1c[nH]cn1)NC(=O)[C@@H](NC(C)=O)C(C)C)C(=O)NCCc1ccccc1 (Ac-VHAGPI-NHPhenethyl)
3,38,C[C@H](NC(=O)CCC(=O)O)C(=O)N[C@@H](C)C(=O)N1CCC[C@H]1C(=O)N[C@@H](Cc1ccccc1)C(=O)Nc1ccc([N+](=O)[O-])cc1 (Suc-AAPF-pNA)

# Target: T1, Peptidyl-prolyl cis-trans isomerase A
# Test: 50% inhibitory concentration of competitive binding against human Peptidyl-prolyl isomerase activity using uncoupled assay
# In short: as §1
# Target sequence in this assay (P62937 whole entry): as the sequence (P62937 whole entry, looked up) above
row,IC50 [µM],Compound
1,2100,CC[C@H](C)[C@H](NC(=O)[C@@H]1CCCN1C(=O)CNC(=O)[C@H](C)NC(=O)[C@H](Cc1c[nH]cn1)NC(=O)[C@@H](N)C(C)C)C(=O)N[C@@H](C)C(N)=O
2,820,CC(=O)N[C@H](C(=O)N[C@@H](Cc1c[nH]cn1)C(=O)N[C@@H](C)C(=O)NCC(=O)N1CCC[C@H]1C(=O)N[C@H](C(=O)N[C@H](C)C(N)=O)c1ccccc1)C(C)C
3,1500,CC(=O)N[C@H](C(=O)N[C@@H](Cc1cnc[nH]1)C(=O)N[C@@H](C)C(=O)NCC(=O)N1CCC[C@H]1C(=O)N[C@H](C(=O)N[C@@H](C)C(N)=O)C(C)C)C(C)C
4,970,CC(=O)N[C@H](C(=O)N[C@@H](Cc1cnc[nH]1)C(=O)N[C@@H](C)C(=O)NCC(=O)N1CCC[C@H]1C(=O)N[C@@H](C(=O)N[C@H](C)C(N)=O)c1ccccc1)C(C)C
5,760,CC[C@H](C)[C@H](NC(=O)[C@@H]1CCCN1C(=O)CNC(=O)C(C)(C)NC(=O)[C@H](Cc1c[nH]cn1)NC(=O)[C@@H](NC(C)=O)C(C)C)C(=O)N[C@@H](C)C(N)=O
6,1300,CC(=O)N[C@H](C(=O)N[C@@H](Cc1cnc[nH]1)C(=O)N[C@@H](C)C(=O)NCC(=O)N1CCC[C@H]1C(=O)N[C@@H](CCC(N)=O)C(=O)N[C@@H](C)C(N)=O)C(C)C
7,2800,CC(=O)N[C@H](C(=O)N[C@@H](Cc1c[nH]cn1)C(=O)N[C@@H](C)C(=O)NCC(=O)N1CCC[C@H]1C(=O)NCC(=O)N[C@@H](C)C(N)=O)C(C)C
8,850,CC[C@H](C)[C@H](NC(=O)[C@@H]1CCCN1C(=O)CNC(=O)[C@H](C)NC(=O)[C@H](Cc1cnc[nH]1)NC(=O)[C@@H](NC(C)=O)C(C)C)C(=O)N[C@@H](C)C(N)=O
9,280,CC[C@H](C)[C@H](NC(=O)[C@@H]1CCCN1C(=O)CNC(=O)[C@H](C)NC(=O)[C@H](Cc1c[nH]cn1)NC(C)=O)C(=O)NCc1ccccc1 (Ac-HAGPI-NHBn)
10,115,CC[C@H](C)[C@H](NC(=O)[C@@H]1CCCN1C(=O)CNC(=O)[C@H](C)NC(=O)[C@H](Cc1c[nH]cn1)NC(=O)[C@@H](NC(C)=O)C(C)C)C(=O)NCc1ccccc1 (Ac-VHAGPI-NHBn)
11,1500,CC[C@H](C)[C@H](NC(=O)[C@@H]1CCCN1C(=O)CNC(=O)[C@H](C)NC(=O)[C@H](Cc1c[nH]cn1)NC(=O)[C@@H](NC(C)=O)C(C)C)C(=O)NC(c1ccccc1)c1ccccc1 (Ac-VHAGPI-NHCHPh2)
12,680,CC(=O)N[C@H](C(=O)N[C@@H](Cc1cnc[nH]1)C(=O)N[C@@H](C)C(=O)NCC(=O)N1CCC[C@H]1C(=O)NC1(C(=O)N[C@@H](C)C(N)=O)CCCC1)C(C)C (Ac-VHAGP[Ac5c]A-NH2)
13,> 10000,CC(=O)N[C@H](C(=O)N[C@@H](Cc1c[nH]cn1)C(=O)N[C@@H](C)C(=O)NCC(=O)N1CCC[C@H]1C(=O)NC(C)(C)C(=O)N[C@@H](C)C(N)=O)C(C)C (Ac-VHAGP[Aib]A-NH2)
14,> 10000,CC(=O)N[C@H](C(=O)N[C@@H](Cc1c[nH]cn1)C(=O)N[C@@H](C)C(=O)NCC(=O)N1CCC[C@H]1C(=O)NC1(C(=O)N[C@@H](C)C(N)=O)CCNCC1)C(C)C (Ac-VHAGP[Api]A-NH2)
15,> 10000,CC[C@H](C)[C@H](NC(=O)[C@@H]1CCCN1C(=O)CNC(=O)[C@H](C)NC(=O)CCc1cnc[nH]1)C(=O)NCc1ccccc1 (Desaminohistidyl-AGPI-NHBn)
16,260,CC[C@H](C)[C@H](NC(=O)[C@@H]1CCCN1C(=O)CNC(=O)[C@H](C)NC(=O)[C@H](Cc1cnc[nH]1)NC(=O)[C@@H](N)C(C)C)C(=O)NCc1ccccc1 (H-VHAGPI-NHBn)
17,6,CC[C@H](C)[C@H](NC(=O)[C@@H]1CCCN1C(=O)CNC(=O)[C@H](C)NC(=O)[C@H](Cc1cnc[nH]1)NC(=O)CC(C)C)C(=O)NCc1ccccc1 (Isovaleryl-HAGPI-NHBn)
18,90,CC(C)CC(=O)N[C@@H](Cc1cnc[nH]1)C(=O)N[C@@H](C)C(=O)NCC(=O)N1CCC[C@H]1C(=O)NC1(C(=O)NCc2ccccc2)CCCC1 (Isovaleryl-HAGP[Ac5c]-NHBn)
19,> 10000,CC[C@H](C)[C@H](NC(=O)[C@@H]1CCCN1C(=O)CNC(=O)C(C)(C)NC(=O)[C@H](Cc1cnc[nH]1)NC(=O)CC(C)C)C(=O)NCc1ccccc1 (Isovaleryl-H[Aib]GPI-NHBn)
20,500,CC(C)CC(=O)N[C@@H](Cc1c[nH]cn1)C(=O)NC(C)(C)C(=O)NCC(=O)N1CCC[C@H]1C(=O)NC1(C(=O)NCc2ccccc2)CCCC1 (Isovaleryl-H[Aib]GP[Ac5c]-NHBn)
21,1000,CC[C@H](C)[C@H](NC(=O)[C@@H]1CCCN1C(=O)CNC(=O)[C@H](C)NC(=O)[C@H](Cc1c[nH]cn1)NC(=O)[C@@H](NC(=O)CCC(=O)O)C(C)C)C(=O)N[C@@H](C)C(N)=O (Suc-VHAGPIA-NH2)
22,2500,Ac-VQAGPIA-NH2
